Results reported in publication PMC9534497 (Science Advances, 2022).

Assays:
[1] = ThermoFluor assay, melting point of DnaA proteins; assay type: physicochemical, E. coli; conditions: protein 5 μM with ATP 5 mM (Fig. 2)
[2] = system: E. coli CM742 (dnaA46ts) carrying pRD (seqA); assay: Growth of dnaA46ts cells with SeqA-expressing plasmid pRD; assay type: cell-based; conditions: 30°C, IPTG 50 μM (SeqA expressed), no arabinose, 0.2% arabinose or 0.2% glucose
Summary of the method: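 Cells carrying the IPTG-inducible seqA plasmid were made competent on LB-agar with tetracycline and 50 μM IPTG. They were transformed with pBAD-based dnaA plasmids and selected at 30°C on tetracycline (12.5 μg/ml) plus ampicillin (100 μg/ml). Single colonies were grown in LB to OD600 ~0.1. Equal OD units were replica-plated with no sugar, 0.2% arabinose or 0.2% glucose.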

E. coli EH3827 = assay: In vivo replication assay, poriC transformation of ∆dnaA cells; assay type: cell-based; conditions: 0.1 or 0.2% arabinose, versus DnaA WT
[3] = system: E. coli EH3287 (∆dnaA/pgsA^+); assay: Subcellular fractionation and immunoblotting of DnaA; assay type: cell-based; conditions: 0.2% arabinose for 90 min
Summary of the method: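 ΔdnaA/pgsA+ cells carrying arabinose-inducible dnaA alleles were grown to OD600 ~0.1, then induced with 0.2% arabinose for 90 min. Lysis used lysozyme (300 μg/ml) plus three freeze-thaw cycles. Cytosol and membranes were separated at 44,000 rpm for 30 min. Membranes were solubilized in octyl-thio-glucoside or CHAPS, recentrifuged and dialysed overnight. Protein levels are relative to wild type, averaged over three biological replicates.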

[4] = DTSSP cross-linking for higher-oligomer forms of DnaA; assay type: biochemical, E. coli; conditions: ATP form treated with DTSSP
[5] = Stability of ATP binding of DnaA at 4°, 30° or 42°C, filter retention assay; set-up: species or system E. coli; conditions: 4° and 30°C, with reduced affinity
Summary of the method: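 Purified DnaA (1.9 μM) was loaded with 1 μM [α-32P]ATP in PP-60 buffer for 15 min at 4°C, then held at 4°, 30° or 42°C. Aliquots were withdrawn at timed intervals. Bound nucleotide was measured by retention on nitrocellulose filters and scintillation counting.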

E. coli CM742 (dnaA46ts) = assay: Flow cytometry, total DNA content per cell; assay type: cell-based; conditions: 30°C, 0.2% arabinose, rifampicin and cephalexin 2.5 hours
Summary of the method: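 Host is dnaA46ts E. coli transformed with pBAD-derived plasmids carrying wild-type or mutant dnaA under an arabinose promoter. Overnight LB cultures with antibiotics were diluted to OD600 ~0.005 and grown 45 min. Each culture was split: one half got 0.2% arabinose, the other 0.2% glucose. At 30°C to OD600 0.15, then rifampicin (150 μg/ml) plus cephalexin (10 μg/ml) for 2.5 h; DNA content measured by flow cytometry.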

E. coli MG1655 = assay: Growth of wild-type host on overexpression of DnaA; assay type: cell-based; conditions: 30°C, WT host

B1: DnaA(D118Q): DnaA mutant, Asp^118 in the linker domain substituted with Gln (protein)
chain: MSLSLWQQCLARLQDELPATEFSMWIRPLQAELSDNTLALYAPNRFVLDWVRDKYLNNINGLLTSFCGADAPQLRFEVGTKPVTQTPQAAVTSNVAAPAQVAQTQPQRAAPSTRSGWQNVPAPAEPTYRSNVNVKHTFDNFVEGKSNQLARAAARQVADNPGGAYNPLFLYGGTGLGKTHLLHAVGNGIMARKPNAKVVYMHSERFVQDMVKALQNNAIEEFKRYYRSVDALLIDDIQFFANKERSQEEFFHTFNALLEGNQQIILTSDRYPKEINGVEDRLKSRFGWGLTVAIEPPELETRVAILMKKADENDIRLPGEVAFFIAKRLRSNVRELEGALNRVIANANFTGRAITIDFVREALRDLLALQEKLVTIDNIQKTVAEYYKIKVADLLSKRRSRSVARPRQMAMALAKELTNHSLPEIGDAFGGRDHTTVLHACRKIEQLREESHDIKEDFSNLIRTLSS
modifications: left off: His10, N-terminal, state not stated
- melting point [1]: 49 °C
- growth on LB-agar plates [2]: showed growth at 30 °C
- reduction in the number of transformants (E. coli EH3827): at least 50 fold
- DnaA in OTG-solubilized membrane fraction (immunoblotting) [3]: abundant accumulation in the membrane
- formation of higher-order oligomer assemblies [4]: higher-order oligomer assemblies were not formed
- retention of bound ATP [5]: maintained its ATP form
- overreplication / DNA content per cell upon induction of DnaA (E. coli CM742 (dnaA46ts)): more extensive
- growth of the host on induced expression (E. coli MG1655): no growth defect
